Measured values reported in publication PMC11112339 (iScience, 2024).
“Also recorded” adds a separate entry of the source.

How the values were obtained:
non-tumor (NT) organoids = experiment: Organoid viability, CellTiter-Glo 3D; type: cell-based, human; conditions: 72 h
Summary of the method: (§1)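 Organoids came from dissociated patient tumour (iCCA) or non-tumour biopsies, embedded in reduced-growth-factor BME droplets with expansion medium. After 3 days, test compound was added at graded concentrations in expansion medium with 0.02% Tween20 for 72 h. Viability was read by CellTiter-Glo 3D luminescence as % of DMSO-treated organoids, with ≥3 independent experiments. EC50 (tumour organoids) came from nonlinear regression.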

Tumor (iCCA) organoids = experiment: Organoid viability, CellTiter-Glo 3D; type: cell-based, human; conditions: 72 h; for EC50: Homo sapiens, read-out: EC50, iCCA-derived organoids growth
Summary of the method: as §1

mVDAC1 wild-type [1] = biological target: T1, mVDAC1 wild-type (Mus musculus, UniProt Q60932); experiment: Fluorescence polarization, NADH binding to purified VDAC1; conditions: read-out: KD of NADH, VDAC1 wild-type; 5 μM NADH titrated with protein; Hill fit
T1 sequence (Q60932 14-296): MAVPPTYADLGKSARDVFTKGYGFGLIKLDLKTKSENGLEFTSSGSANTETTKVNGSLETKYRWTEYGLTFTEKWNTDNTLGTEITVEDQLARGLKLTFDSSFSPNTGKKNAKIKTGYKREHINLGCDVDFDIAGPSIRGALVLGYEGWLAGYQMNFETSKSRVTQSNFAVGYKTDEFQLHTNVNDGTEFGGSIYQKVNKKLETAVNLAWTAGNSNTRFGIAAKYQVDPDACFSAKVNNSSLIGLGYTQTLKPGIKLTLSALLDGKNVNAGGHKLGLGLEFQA
Summary of the method: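 NADH at 5 μM was titrated with increasing recombinant refolded mVDAC1 in 20 mM Tris, 50 mM NaCl, 0.1% LDAO, pH 8.0. NADH intrinsic fluorescence was read at ex 355 / em 460 nm. FP was computed from parallel and perpendicular intensities. KD came from a nonlinear Hill fit of FP against protein concentration, in triplicate.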

mVDAC1 N238K [2] = biological target: T2, mVDAC1 N238K (Mus musculus, UniProt Q60932, N251K); experiment: Thermal denaturation; type: binding; conditions: small molecule 1 mM in DMF; mean ± SEM n=3
T2 sequence (Q60932 14-296 N251K): as the sequence (Q60932 14-296) above, with N238K counted along it
Summary of the method: (§2)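 Wild-type or mutant refolded mVDAC1 (0.9 mg/ml final in 20 mM Tris-HCl, 50 mM NaCl, 0.1% LDAO, pH 8.0) was pretreated 1 h at 4°C with 1 mM test compound or 0.5% DMF. It was heated in capillaries from 35 to 95°C at 30°C/min while tryptophan fluorescence was read at 330/350 nm. Ti was the first-derivative maximum of F350/F330, checked by Hill fit. ΔTi was treated versus untreated, with ≥3 repeats.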

mVDAC1 N238K [3] = biological target: T2, mVDAC1 N238K; experiment: Fluorescence polarization NADH competition assay; type: binding
Summary of the method: (§3)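 This is an FP competition assay. Refolded, SEC-purified recombinant mVDAC1 (7 μM) was preloaded with 5 μM NADH and titrated with increasing test compound. Buffer was 20 mM Tris, 50 mM NaCl, 0.1% LDAO, pH 8.0. FP was computed from parallel and perpendicular intensities. Apparent KD came from a Hill fit of FP against compound concentration, run in triplicate.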

mVDAC1 N238F = mVDAC1 N238F (Mus musculus, UniProt Q60932, N251F); experiment: Thermal denaturation; type: binding; conditions: small molecule 1 mM in DMF; mean ± SEM n=3
Chain of mVDAC1 N238F (Q60932 14-296 N251F): as the sequence (Q60932 14-296) above, with N238F counted along it
Summary of the method: as §2

mVDAC1 = mVDAC1 (Mus musculus, UniProt Q60932); experiment: 19F NMR protein-ligand interaction experiment; type: binding; conditions: compound 100 μM in LDAO buffer, with 5 μM mVDAC1
Chain of mVDAC1 (Q60932 14-296): as the sequence (Q60932 14-296) above
Summary of the method: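 Recombinant mouse VDAC1 was expressed in E. coli M15, refolded from inclusion bodies into LDAO and purified by SEC. Test compound was used at 100 μM final in 20 mM Tris-HCl, 50 mM NaCl, 0.1% LDAO, pH 8.0, with or without 5 μM VDAC1. 19F spectra were taken at 298 K: 0.56 s acquisition, 1 s inter-scan delay, 256 scans, 2 Hz exponential broadening.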

mVDAC1 wild-type [4] = biological target: T1, mVDAC1 wild-type; experiment: Thermal denaturation; type: binding; conditions: mean ± SEM n=3; for Temperature denaturation inflection point (Ti) shift: mVDAC1 0.9 mg/mL in LDAO, VA molecule 1 mM vs DMF 0.5%; for Inflection temperature T(i), WT: small molecule 1 mM in DMF
Summary of the method: as §2

mVDAC1 K236A [5] = biological target: T3, mVDAC1 K236A (Mus musculus, UniProt Q60932, K249A); experiment: Thermal denaturation; type: binding; conditions: small molecule 1 mM in DMF; mean ± SEM n=3
T3 sequence (Q60932 14-296 K249A): as the sequence (Q60932 14-296) above, with K236A counted along it
Summary of the method: as §2

mVDAC1 N238R = mVDAC1 N238R (Mus musculus, UniProt Q60932, N251R); experiment: Thermal denaturation; type: binding; conditions: small molecule 1 mM in DMF; mean ± SEM n=3
Chain of mVDAC1 N238R (Q60932 14-296 N251R): as the sequence (Q60932 14-296) above, with N238R counted along it
Summary of the method: as §2

mVDAC1 K236A [6] = biological target: T3, mVDAC1 K236A; experiment: Fluorescence polarization NADH competition assay; type: binding; conditions: apparent KD, NADH 5 μM, protein 7 μM, mean ± SEM n=3
Summary of the method: as §3

mVDAC1 F18A = mVDAC1 F18A (Mus musculus, UniProt Q60932, F31A); experiment: Thermal denaturation; type: binding; conditions: small molecule 1 mM in DMF; mean ± SEM n=3
Chain of mVDAC1 F18A (Q60932 14-296 F31A): as the sequence (Q60932 14-296) above, with F18A counted along it
Summary of the method: as §2

mVDAC1 N207R = mVDAC1 N207R (Mus musculus, UniProt Q60932, N220R); experiment: Thermal denaturation; type: binding; conditions: small molecule 1 mM in DMF; mean ± SEM n=3
Chain of mVDAC1 N207R (Q60932 14-296 N220R): as the sequence (Q60932 14-296) above, with N207R counted along it
Summary of the method: as §2

mVDAC1 R218Y = mVDAC1 R218Y (Mus musculus, UniProt Q60932, R231Y); experiment: Thermal denaturation; type: binding; conditions: small molecule 1 mM in DMF; mean ± SEM n=3
Chain of mVDAC1 R218Y (Q60932 14-296 R231Y): as the sequence (Q60932 14-296) above, with R218Y counted along it
Summary of the method: as §2

NIH-3T3 = experiment: Cell viability MTT assay; type: cell-based; conditions: Mus musculus, NIH3T3, 48 h, read-out: Half the effective dose (EC50), cell viability
Summary of the method: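 NIH-3T3 kept in high-glucose DMEM with 10% calf serum and penicillin/streptomycin at 37°C, 5% CO₂, used at 70–80% confluency. Seeded 10.000 cells/well, treated 24 h later with a concentration range of test compound for 48 h. MTT added (final 5 mg/ml), 3 h at 37°C, formazan dissolved in DMSO, absorbance 590 nm. n = 3, mean ± SEM; EC50 by nonlinear regression.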

[7] = tested on: iCCA patient-derived 2D cells; experiment: MTT viability of patient-derived 2D cells; type: cell-based, human; conditions: 72 h exposure, 2μM
Summary of the method: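 Primary 2D cells came from iCCA patient biopsies, with paired non-tumour cells as control. Cells were grown in DMEM/F-12 with 10% FBS and 1% pen/strep. They were seeded at 5.000 cells/well, treated 3 days later with test compound at 2 μM for 72 h, and scored by MTT absorbance. n = 3.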

mVDAC1 wild-type [8] = biological target: T1, mVDAC1 wild-type; experiment: Fluorescence polarization NADH competition assay; type: binding
Summary of the method: as §3

Structure (SMILES) | effect on viability of non-tumor organoids (non-tumor (NT) organoids) | effect on viability of iCCA organoids (Tumor (iCCA) organoids) | Kd (mVDAC1 wild-type [1]) [µM] | Inflection temperature T(i), N238K (mVDAC1 N238K [2]) [°C] | Kd (mVDAC1 N238K [3]) [µM] | Inflection temperature T(i), N238F (mVDAC1 N238F) [°C] | 19F resonance change upon VDAC1 binding (mVDAC1) | Temperature denaturation inflection point (Ti) shift (mVDAC1 wild-type [4]) | Inflection temperature T(i), WT (mVDAC1 wild-type [4]) [°C] | Inflection temperature T(i), K236A (mVDAC1 K236A [5]) [°C] | Inflection temperature T(i), N238R (mVDAC1 N238R) [°C] | Kd (mVDAC1 K236A [6]) [µM] | Inflection temperature T(i), F18A (mVDAC1 F18A) [°C] | Inflection temperature T(i), N207R (mVDAC1 N207R) [°C] | EC50 (Tumor (iCCA) organoids) [µM] | Inflection temperature T(i), R218Y (mVDAC1 R218Y) [°C] | EC50 (NIH-3T3) [µM] | reduction in iCCA cell viability [7] | Kd (mVDAC1 wild-type [8]) [µM]
Nc1ccn([C@@H]2O[C@H](CO)[C@@H](O)C2(F)F)c(=O)n1 [GMB, gemcitabine, reference compound] | significant efficacy | significant efficacy | – | – | – | – | – | – | – | – | – | – | – | – | – | – | – | – | –
NC(=O)C1=CN([C@@H]2O[C@H](COP(=O)(O)OP(=O)(O)OC[C@H]3O[C@@H](n4cnc5c(N)ncnc54)[C@H](O)[C@@H]3O)[C@@H](O)[C@H]2O)C=CC1 [NADH] | – | – | 6.8 ± 0.06 | – | – | – | – | – | – | – | – | – | – | – | – | – | – | – | –
O=C(CC(O)(c1nc2ccccc2s1)C(F)(F)F)c1cccc(Br)c1 (stereo not drawn) [VA-C1, 3-(1,3-benzothiazol-2-yl)-1-(3-bromophenyl)-4,4,4-trifluoro-3-hydroxybutan-1-one] | – | reduce cell viability of iCCA organoids in a dose-dependent manner | – | 64.0 ± 0.1 | 15.2 ± 0.1 | 64.0 ± 0.1 | direct binding; also recorded: reduction and broadening of its peak | +4.6 ± 0.1 °C | 60.2 ± 0.1 | 57.3 ± 0.1 | 62.5 ± 0.1 | 26.4 ± 0.4 | 58.0 ± 0.1 | 63.2 ± 0.1 | 15 ± 2 | 62.3 ± 0.1 | 146 ± 3 | about 50% | 18.7 ± 0.3
Cc1ccc(C(=O)OCC(=O)N=c2sccn2Cc2ccccc2Cl)s1 [VA-C6, [2-[[3-[(2-chlorophenyl)methyl]-1,3-thiazol-2-ylidene]amino]-2-oxoethyl] 5-methylthiophene-2-carboxylate] | – | – | – | 63.8 ± 0.1 | 14.9 ± 0.5 | 63.2 ± 0.1 | – | +4.6 ± 0.1 °C | 60.2 ± 0.1 | 57.0 ± 0.1 | 61.8 ± 0.1 | 28.8 ± 0.2 | 58.1 ± 0.1 | 63.0 ± 0.1 | – | 61.6 ± 0.1 | 127 ± 4 | – | 18.7 ± 0.6
CC(=O)N(c1nc(COC(=O)c2ccsc2)cs1)c1ccccc1F [VA-D10, [2-(N-acetyl-2-fluoroanilino)-1,3-thiazol-4-yl]methyl thiophene-3-carboxylate] | – | reduce cell viability of iCCA organoids in a dose-dependent manner | – | 64.4 ± 0.1 | 10.7 ± 0.1 | 63.3 ± 0.1 | direct binding; also recorded: significantly move their chemical shifts | +4.9 ± 0.1 °C | 60.5 ± 0.1 | 57.9 ± 0.1 | 63.1 ± 0.1 | 28 ± 0.7 | 57.3 ± 0.1 | 62.9 ± 0.1 | 25 ± 6 | 62.2 ± 0.2 | 160 ± 4 | about 50% | 18.5 ± 0.2
O=C1C(=Cc2ccc(Cl)cc2)CSc2ccccc21 [VA-D11, 3-[(4-chlorophenyl)methylidene]thiochromen-4-one] | – | – | – | 64.5 ± 0.1 | 13.1 ± 0.4 | 63.1 ± 0.1 | – | +4.7 ± 0.1 °C | 60.2 ± 0.1 | 57.9 ± 0.1 | 63.1 ± 0.1 | 24.2 ± 0.6 | 57.2 ± 0.1 | 62.9 ± 0.1 | – | 62.3 ± 0.1 | 118 ± 3 | – | 15.9 ± 0.7
